Experimental findings from PubChem BioAssay are described below.

Assay [1] is described as follows: Her2 expression decrease, cell viability multiplex – SKBR3 breast tumor cells, AlphaScreen, ATP viability, primary screen (AID 461).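 For Her2 level: lower value means less Her2 protein in the cells.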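 For viability: percent of carrier control wells set as 100% viability.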 Conditions: SKBR3 Her2 protein level, 18-24 h, measured here: SKBR3 viability, ATP luminescence, at 10 µM.
The target of assay [2] is Receptor tyrosine-protein kinase erbB-2 (Homo sapiens) (UniProt P04626). The description is as above. As to conditions: 18-24 h, at 10 µM, stronger effect = lower value.
Assay [3] can be described thus: reduced viability of SK-BR-3 breast cancer cells – cell-based, 24 h, human, pilot screen (AID 572;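 active = viability at or below 10% of carrier control in both of two separate runs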;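 note: compound exposure lasted between 18 and 24 h rather than exactly 24 h; 100% = carrier-treated control wells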). Conditions: SK-BR-3 viability, CellTiter-Glo luminescence, at 10 µM, stronger effect = lower value. In general terms: Cellular ATP, detected with luciferase, serves as a proxy for viable cell number.
Assay [4] is described as follows: HUVEC growth inhibition – cell-based, human, primary screen (AID 575;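 active = viability at or below 30% in both replicate assays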;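 note: 100% = median of untreated cell wells with 0.1% DMSO on each plate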). As to conditions: HUVEC proliferation, CellTiter-Glo luminescence, 72 h; at 10 µM; stronger effect = lower value. In short, it runs like this:
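Assay system: Primary human umbilical vein endothelial cells | Quantity: 1250 cells per well | Medium: Supplemented EBM, 2% fetal bovine serum | Detection: CellTiter-Glo luminescence measuring cellular ATP | Read-out: % viability vs DMSO wells | Plate: Collagen-coated 384-well format | Times: 72 h exposure, 37 °C, 5% CO2, 30 min RT equilibration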

Assay [5] is described as follows: H69AR cell proliferation blockers – human, duplicate replicates, primary screen (AID 580;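 active = viability at or under a set limit in both replicates, limit being median viability minus 3 SD, cut at about 48% in these data, passing the limit was not always enough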;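 note: 100% = mean luminescence of untreated wells and 0% = no signal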). Conditions: H69AR lung tumor cells viability, ATP luminescence, 72 h; at 10 µM; stronger effect = lower value.
Assay [6] in a line: MRP1 drug-resistance reversers in H69AR cells – cell-based, doxorubicin co-treatment, pilot screen (AID 601;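 active = viability loss from added drug above about 55%, and viability with drug at most 40%, in both replicates, limit read from the data, passing the limit was not always enough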). Conditions: CellTiter-Glo, 72 h, at 10 µM; for differential viability (reversal): stronger effect = higher value.
Assay [7] in a line: yeast transport mutant growth inhibition pilot in 384-well plates, post-Golgi transport modulator project (AID 636; in the data active = inhibition above about 31%). As to conditions: absorbance 615 nm, about 18 h, stronger effect = higher value.
Assay [8] can be described thus: growth suppression of yeast trafficking mutant, preliminary HTS, modulators of trafficking downstream of Golgi apparatus project, 1536-format plate, OD 615 nm (AID 637; in the data active = inhibition above about 30%). As to conditions: yeast transport mutant growth, absorbance 615 nm, 18 h; stronger effect = higher value.
Setting [9] is: H69AR cells + 2 uM doxorubicin, measured here: viability with 2 uM doxorubicin, stronger effect = lower value.
The mark [10] stands for this setting: H69AR cells, compound alone cytotoxicity.

Broadly, the viability is a read-out of living cells in per cent, often relative to untreated cells. In general, inhibition refers to the drop in the measured response relative to a control, in per cent.

Calls of active or inactive are those of the source.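 Rule for the calls, unless noted: active = Her2 level under about 52% in both replicate screens, with viability over 70% of control (limit read from the data); inconclusive = Her2 under the limit in one screen only, or viability under 70%; inactive = Her2 level above the set limit.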

Sequence of Receptor tyrosine-protein kinase erbB-2 (Homo sapiens) (P04626 whole entry, looked up): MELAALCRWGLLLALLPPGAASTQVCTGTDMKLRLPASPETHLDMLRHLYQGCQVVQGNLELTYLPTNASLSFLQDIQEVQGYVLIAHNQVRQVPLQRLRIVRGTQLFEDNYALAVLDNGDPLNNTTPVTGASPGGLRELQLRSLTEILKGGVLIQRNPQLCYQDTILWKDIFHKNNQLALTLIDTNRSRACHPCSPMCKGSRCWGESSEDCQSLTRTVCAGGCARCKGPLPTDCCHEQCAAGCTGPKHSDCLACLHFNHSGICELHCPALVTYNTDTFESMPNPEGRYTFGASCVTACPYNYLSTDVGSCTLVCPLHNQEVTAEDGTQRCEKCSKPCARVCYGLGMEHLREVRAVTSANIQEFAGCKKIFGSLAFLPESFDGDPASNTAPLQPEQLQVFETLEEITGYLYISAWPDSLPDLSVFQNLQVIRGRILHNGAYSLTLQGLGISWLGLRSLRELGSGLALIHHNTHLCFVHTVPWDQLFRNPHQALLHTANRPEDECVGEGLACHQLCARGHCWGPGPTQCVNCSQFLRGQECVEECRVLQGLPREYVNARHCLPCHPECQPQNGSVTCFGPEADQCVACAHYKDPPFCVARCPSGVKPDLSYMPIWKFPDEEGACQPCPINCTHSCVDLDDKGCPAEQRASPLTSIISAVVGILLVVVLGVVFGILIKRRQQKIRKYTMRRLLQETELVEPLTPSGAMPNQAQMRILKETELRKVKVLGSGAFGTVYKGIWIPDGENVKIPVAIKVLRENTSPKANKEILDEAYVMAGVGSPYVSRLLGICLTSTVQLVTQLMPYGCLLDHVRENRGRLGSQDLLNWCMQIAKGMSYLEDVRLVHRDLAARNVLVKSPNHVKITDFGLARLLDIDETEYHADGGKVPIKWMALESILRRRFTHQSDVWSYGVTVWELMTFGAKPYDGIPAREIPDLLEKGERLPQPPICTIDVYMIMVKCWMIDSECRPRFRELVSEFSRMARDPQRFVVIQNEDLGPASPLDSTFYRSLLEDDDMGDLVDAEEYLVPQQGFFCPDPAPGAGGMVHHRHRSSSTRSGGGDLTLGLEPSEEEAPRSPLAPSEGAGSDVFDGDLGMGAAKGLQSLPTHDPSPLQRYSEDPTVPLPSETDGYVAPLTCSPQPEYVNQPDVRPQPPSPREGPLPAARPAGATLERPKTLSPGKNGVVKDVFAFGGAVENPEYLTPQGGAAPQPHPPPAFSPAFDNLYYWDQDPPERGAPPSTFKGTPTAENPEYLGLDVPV

As to `Cc1c(NC2=NC3(CCCCC3)Cc3ccccc32)c(=O)n(-c2ccccc2)n1C`, the viability in assay [1] is 79.5%; in assay [3], 79.5% (inactive); in assay [4], 95.5% (inactive); in assay [5], 92.5% (inactive); in assay [6] (setting [9]) it was 87.5%; in assay [6] (setting [10]) it was 92.5%. In addition, the Her2 level in assay [2] was 108% (inactive). In addition, the differential viability (reversal) in assay [6] (H69AR cells + 2 uM doxorubicin) is 5.08% (inactive). In addition, the inhibition in assay [7] is -5.13% (inactive); in assay [8], 2.67% (inactive).

As for `COC(=O)c1nn(-c2ccc(-c3ccccc3)cc2)cc1O`, the viability in assay [1] is 94%; in assay [3], 94% (inactive); in assay [4] it was 92.6% (inactive); in assay [5], 89.2% (inactive); in assay [6] (setting [9]), 85.1%; in assay [6] (setting [10]), 89.2%. In assay [2], the Her2 level was 97% (inactive). The differential viability (reversal) in assay [6] (H69AR cells + 2 uM doxorubicin) was 4.12% (inactive). The inhibition is -4.27% (inactive) in assay [7] and -8.06% (inactive) in assay [8].

Take `CCOC(=O)Cn1c(S(=O)(=O)Cc2ccccc2)nc2ccccc21`: the viability in assay [1] was 86%; in assay [3], 86% (inactive); in assay [4], 103% (inactive); in assay [5], 91.5% (inactive); in assay [6] (setting [9]), 87.2%; in assay [6] (setting [10]) it was 91.5%. In assay [2], the Her2 level is 89.5% (inactive). For the same compound, in assay [6] (H69AR cells + 2 uM doxorubicin), the differential viability (reversal) was 4.28% (inactive). The inhibition in assay [7] is -0.13% (inactive); in assay [8], -3% (inactive).

As for `COc1cccc(OCc2nc3c4cnn(-c5ccccc5)c4ncn3n2)c1`, the viability in assay [1] was 97.5%; in assay [3], 97.5% (inactive); in assay [4] it was 80.1% (inactive); in assay [5], 67.8% (inactive); in assay [6] (setting [9]), 88.3%; in assay [6] (setting [10]) it was 67.8%. Moreover, the Her2 level in assay [2] was 99.5% (inactive). In addition, the differential viability (reversal) in assay [6] (H69AR cells + 2 uM doxorubicin) was -20.5% (inactive). Besides, the inhibition in assay [7] is -2.24% (inactive); in assay [8], 3.44% (inactive).

With `C=CCn1c(SCC2=C(C(=O)OCC)C(C)NC(=O)N2)nnc1C1CCCCC1` (stereo not given), the viability is 100% in assay [1]; 100% (inactive) in assay [3]; 83.6% (inactive) in assay [4]; 91.5% (inactive) in assay [5]; 96.2% in assay [6] (setting [9]); 91.5% in assay [6] (setting [10]). Further, in assay [2], the Her2 level is 105% (inactive). The differential viability (reversal) in assay [6] (H69AR cells + 2 uM doxorubicin) was -4.74% (inactive). Further, the inhibition in assay [7] was -5.06% (inactive); in assay [8], -0.98% (inactive).

For `COCCOc1nc2ccccc2nc1C`, the viability in assay [1] is 126%; in assay [3], 126% (inactive); in assay [4], 88.4% (inactive); in assay [5], 87.6% (inactive); in assay [6] (setting [9]), 86.9%; in assay [6] (setting [10]) it was 87.6%. The Her2 level in assay [2] was 94% (inactive). Besides, the differential viability (reversal) in assay [6] (H69AR cells + 2 uM doxorubicin) is 0.7% (inactive). Moreover, the results for the inhibition in assay [7] and in assay [8] were -3.55% (inactive) and 4.19% (inactive), respectively.

For the compound `CCOc1ccc2ccccc2c1C(=O)N1CCN(c2ccccc2)CC1`, the viability in assay [1] is 95%; in assay [3], 95% (inactive); in assay [4] it was 47.3% (inactive); in assay [5], 9.8% (active); in assay [6] (setting [9]) it was 66.8%; in assay [6] (setting [10]) it was 9.8%. Further, in assay [2], the Her2 level was 83.5% (inactive). For the same compound, in assay [6] (H69AR cells + 2 uM doxorubicin), the differential viability (reversal) was -57% (inactive). Further, the results for the inhibition in assay [7] and in assay [8] were -2.8% (inactive) and -10.6% (inactive), respectively.

As to `COc1ccc(CCNC(=O)C2=COCCO2)cc1`, the viability in assay [1] was 126%; in assay [3], 126% (inactive); in assay [4], 109% (inactive); in assay [5], 108% (inactive); in assay [6] (setting [9]) it was 104%; in assay [6] (setting [10]), 108%. In assay [2], the Her2 level is 94% (inactive). Besides, in assay [6] (H69AR cells + 2 uM doxorubicin), the differential viability (reversal) is 4.46% (inactive). Also, the values for the inhibition in assay [7] and in assay [8] were -6.58% (inactive) and -5.08% (inactive), respectively.

Turning to `CCOC(=O)N1CCN(S(=O)(=O)c2ccc(Br)s2)CC1`, the viability is 103% in assay [1]; 103% (inactive) in assay [3]; 100% (inactive) in assay [4]; 94.4% (inactive) in assay [5]; 86.5% in assay [6] (setting [9]); 94.4% in assay [6] (setting [10]). Also, in assay [2], the Her2 level was 112% (inactive). Further, in assay [6] (H69AR cells + 2 uM doxorubicin), the differential viability (reversal) was 7.92% (inactive). Also, the values for the inhibition in assay [7] and in assay [8] were -3.03% (inactive) and 2.95% (inactive), respectively.

In the case of `Cc1cc(C)c(C#N)c(SCc2[nH]nc3c2C(c2ccccc2)C(C#N)=C(N)O3)n1` (stereo not given), the viability was 93% in assay [1]; 93% (inactive) in assay [3]; 85.3% (inactive) in assay [4]; 99.7% (inactive) in assay [5]; 95.1% in assay [6] (setting [9]); 99.7% in assay [6] (setting [10]). Further, the Her2 level in assay [2] is 80.5% (inactive). Besides, in assay [6] (H69AR cells + 2 uM doxorubicin), the differential viability (reversal) was 4.6% (inactive). Further, the inhibition in assay [7] was -5.33% (inactive); in assay [8], -4.03% (inactive).

Consider `Cc1ccc(S(=O)(=O)NCCCCC(NC(=O)OC(C)(C)C)C(=O)O)cc1` (stereo not given) (tested in a mixture with another compound), for which the viability in assay [1] is 91.5%; in assay [3], 91.5% (inactive); in assay [4], 125% (inactive); in assay [5], 104% (inactive); in assay [6] (setting [9]), 96.8%; in assay [6] (setting [10]), 104%. Also, in assay [2], the Her2 level is 92.5% (inactive). Also, in assay [6] (H69AR cells + 2 uM doxorubicin), the differential viability (reversal) is 7.71% (inactive). Also, the figures for the inhibition in assay [7] and in assay [8] were -3.68% (inactive) and 8.52% (inactive), respectively.

With `Cc1ccc(-c2c3c(=O)n(C)c(=O)n(C)c3cn2CCCN2CCOCC2)cc1`, the viability in assay [1] was 144%; in assay [3], 144% (inactive); in assay [4], 103% (inactive); in assay [5], 77.8% (inactive); in assay [6] (setting [9]), 82%; in assay [6] (setting [10]) it was 77.8%. In addition, the Her2 level in assay [2] is 102% (inactive). For the same compound, the differential viability (reversal) in assay [6] (H69AR cells + 2 uM doxorubicin) is -4.19% (inactive). For the same compound, the inhibition is -7.5% (inactive) in assay [7] and -0.95% (inactive) in assay [8].

Take `OCC#CCSc1nnc(-c2ccccc2Br)o1`: the viability in assay [1] was 118%; in assay [3], 118% (inactive); in assay [4], 85.3% (inactive); in assay [5] it was 86.2% (inactive); in assay [6] (setting [9]), 80.2%; in assay [6] (setting [10]), 86.2%. Further, in assay [2], the Her2 level was 109% (inactive). Besides, in assay [6] (H69AR cells + 2 uM doxorubicin), the differential viability (reversal) is 5.93% (inactive). The inhibition is 0% (inactive) in assay [7] and 4.26% (inactive) in assay [8].

Consider `Cc1ccc(S(=O)(=O)NCC(=O)N(CC(=O)NCc2ccccc2)CC2CCCO2)cc1` (stereo not given), for which the viability in assay [1] was 110%; in assay [3] it was 110% (inactive); in assay [4] it was 108% (inactive); in assay [5], 104% (inactive); in assay [6] (setting [9]), 86.2%; in assay [6] (setting [10]) it was 104%. Further, in assay [2], the Her2 level was 91.5% (inactive). Further, the differential viability (reversal) in assay [6] (H69AR cells + 2 uM doxorubicin) was 17.9% (inactive). Besides, the inhibition was -3.65% (inactive) in assay [7] and 3.49% (inactive) in assay [8].

For `CCOC(=O)C(NC(=O)c1ccccc1)(Nc1cc(C)on1)C(F)(F)F` (stereo not given), the viability in assay [1] was 106%; in assay [3], 106% (inactive); in assay [4] it was 101% (inactive); in assay [5], 97.7% (inactive); in assay [6] (setting [9]) it was 86.6%; in assay [6] (setting [10]) it was 97.7%. The Her2 level in assay [2] was 90.5% (inactive). Further, the differential viability (reversal) in assay [6] (H69AR cells + 2 uM doxorubicin) was 11.1% (inactive). Moreover, the inhibition in assay [7] is -0.93% (inactive); in assay [8] it was -1.61% (inactive).
